Source: ChEMBL document CHEMBL4732114, “Design and structural optimization of novel 2H-benzo[h]chromene derivatives that target AcrB and reverse bacterial multidrug resistance” (Eur J Med Chem, 2021)
≈ marks a conversion by molar mass, not a printed value.

Columns and labels:
[1] = target: T1, Multidrug efflux pump subunit AcrB (Escherichia coli (strain K12)) (UniProt P31224); experiment: Inhibition of AcrB in multidrug-resistant Escherichia coli BW25113 assessed as potentiation of tetraphenylphosphonium-induced antibacterial activity by measuring tetraphenylphosphonium MIC at 128 ug/ml by checkerboard titration method (reference value: 1024 ug/ml); details: dose 128.0 µg/ml
T1 sequence (whole entry): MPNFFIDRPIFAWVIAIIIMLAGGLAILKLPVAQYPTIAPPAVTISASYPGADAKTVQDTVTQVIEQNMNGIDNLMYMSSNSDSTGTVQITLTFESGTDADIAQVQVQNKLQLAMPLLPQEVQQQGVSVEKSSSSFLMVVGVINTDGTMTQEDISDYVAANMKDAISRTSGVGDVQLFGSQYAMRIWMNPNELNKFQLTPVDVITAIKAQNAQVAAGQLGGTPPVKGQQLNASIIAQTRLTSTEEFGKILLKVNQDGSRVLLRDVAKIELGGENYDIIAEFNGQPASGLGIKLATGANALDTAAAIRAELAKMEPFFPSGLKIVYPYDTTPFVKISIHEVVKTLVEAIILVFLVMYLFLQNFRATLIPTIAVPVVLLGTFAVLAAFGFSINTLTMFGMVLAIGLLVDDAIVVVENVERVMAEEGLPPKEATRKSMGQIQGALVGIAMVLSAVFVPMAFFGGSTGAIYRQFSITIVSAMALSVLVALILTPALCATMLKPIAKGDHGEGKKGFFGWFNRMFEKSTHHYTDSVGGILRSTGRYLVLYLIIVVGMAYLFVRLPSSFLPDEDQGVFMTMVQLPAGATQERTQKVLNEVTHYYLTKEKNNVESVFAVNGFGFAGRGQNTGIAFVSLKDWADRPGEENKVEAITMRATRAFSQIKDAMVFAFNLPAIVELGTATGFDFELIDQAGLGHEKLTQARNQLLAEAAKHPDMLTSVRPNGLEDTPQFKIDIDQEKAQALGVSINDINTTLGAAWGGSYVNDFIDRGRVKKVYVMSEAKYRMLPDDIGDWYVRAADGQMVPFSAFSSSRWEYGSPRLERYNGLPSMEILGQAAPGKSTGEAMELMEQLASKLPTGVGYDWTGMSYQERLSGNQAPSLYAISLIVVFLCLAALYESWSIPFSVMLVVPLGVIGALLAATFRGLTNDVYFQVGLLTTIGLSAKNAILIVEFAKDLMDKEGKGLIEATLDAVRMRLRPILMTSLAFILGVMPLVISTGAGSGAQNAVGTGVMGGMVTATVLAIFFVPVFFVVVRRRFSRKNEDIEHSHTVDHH

[2] = target: T1, Multidrug efflux pump subunit AcrB (Escherichia coli (strain K12)); experiment: Inhibition of AcrB in multidrug-resistant Escherichia coli BW25113 assessed as potentiation of levofloxacin-induced antibacterial activity by measuring levofloxacin MIC at 64 ug/ml by checkerboard titration method (reference value: 0.06 ug/ml); details: dose 64.0 µg/ml
[3] = target: T1, Multidrug efflux pump subunit AcrB (Escherichia coli (strain K12)); experiment: Inhibition of AcrB in multidrug-resistant Escherichia coli BW25113 assessed as potentiation of erythromycin-induced antibacterial activity by measuring erythromycin MIC at 16 ug/ml by checkerboard titration method (reference value: 64 ug/ml); details: dose 16.0 µg/ml
[4] = target: T1, Multidrug efflux pump subunit AcrB (Escherichia coli (strain K12)); experiment: Inhibition of AcrB in multidrug-resistant Escherichia coli BW25113 assessed as potentiation of tetraphenylphosphonium-induced antibacterial activity by measuring tetraphenylphosphonium MIC at 8 ug/ml by checkerboard titration method (reference value: 1024 ug/ml); details: dose 8.0 µg/ml
[5] = target: T1, Multidrug efflux pump subunit AcrB (Escherichia coli (strain K12)); details: Escherichia coli BW25113; dose 16.0 µg/ml
[6] = target: T1, Multidrug efflux pump subunit AcrB (Escherichia coli (strain K12)); experiment: Inhibition of AcrB in multidrug-resistant Escherichia coli BW25113 assessed as potentiation of erythromycin-induced antibacterial activity by measuring erythromycin MIC at 32 ug/ml by checkerboard titration method (reference value: 64 ug/ml); details: dose 32.0 µg/ml
[7] = system: Cell membrane; experiment: Induction of inner membrane permeabilization in wild type Escherichia coli BW25113 assessed as perturbation of proton motive force at 64 ug/ml measured after 10 mins in presence of CCCP and glucose by Di0C2(3) probe based fluorescence assay; details: escherichia coli bw25113, 10 min, dose 64 µg/ml
Method in brief: (§1)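 Cell suspensions were left untreated or exposed to 8-128 µg/mL compound for 10 min. DiOC₂(3) was then added and fluorescence followed to a plateau. Cells were re-energized with 0.5% glucose, and the rise in fluorescence was read as membrane-potential build-up. CCCP was added last to dissipate the potential.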

[8] = target: T1, Multidrug efflux pump subunit AcrB (Escherichia coli (strain K12)); experiment: Inhibition of AcrB in multidrug-resistant Escherichia coli BW25113 assessed as potentiation of tetraphenylphosphonium-induced antibacterial activity by measuring tetraphenylphosphonium MIC at 64 ug/ml by checkerboard titration method (reference value: 1024 ug/ml); details: dose 64.0 µg/ml
[9] = target: T1, Multidrug efflux pump subunit AcrB (Escherichia coli (strain K12)); experiment: Inhibition of AcrB in multidrug-resistant Escherichia coli BW25113 assessed as potentiation of erythromycin-induced antibacterial activity by measuring erythromycin MIC at 64 ug/ml by checkerboard titration method (reference value: 64 ug/ml); details: dose 64.0 µg/ml
[10] = target: T1, Multidrug efflux pump subunit AcrB (Escherichia coli (strain K12)); experiment: Inhibition of AcrB in multidrug-resistant Escherichia coli BW25113 assessed as potentiation of levofloxacin-induced antibacterial activity by measuring levofloxacin MIC at 16 ug/ml by checkerboard titration method (reference value: 0.06 ug/ml); details: dose 16.0 µg/ml
[11] = target: T1, Multidrug efflux pump subunit AcrB (Escherichia coli (strain K12)); experiment: Inhibition of AcrB in multidrug-resistant Escherichia coli BW25113 assessed as potentiation of erythromycin-induced antibacterial activity by measuring erythromycin MIC at 128 ug/ml by checkerboard titration method (reference value: 64 ug/ml); details: dose 128.0 µg/ml
[12] = target: T1, Multidrug efflux pump subunit AcrB (Escherichia coli (strain K12)); details: Escherichia coli BW25113; dose 64.0 µg/ml
[13] = target: T1, Multidrug efflux pump subunit AcrB (Escherichia coli (strain K12)); experiment: Inhibition of AcrB in multidrug-resistant Escherichia coli BW25113 assessed as potentiation of chloramphenicol-induced antibacterial activity by measuring chloramphenicol MIC at 128 ug/ml by checkerboard titration method (reference value: 8 ug/ml); details: dose 128.0 µg/ml
[14] = system: Cell membrane; experiment: Induction of inner membrane permeabilization in wild type Escherichia coli BW25113 assessed as perturbation of proton motive force at 128 ug/ml measured after 10 mins in presence of CCCP and glucose by Di0C2(3) probe based fluorescence assay; details: escherichia coli bw25113, 10 min, dose 128 µg/ml; method in brief: as §1
[15] = system: Cell membrane; experiment: Induction of inner membrane permeabilization in wild type Escherichia coli BW25113 assessed as perturbation of proton motive force at 32 ug/ml measured after 10 mins in presence of CCCP and glucose by Di0C2(3) probe based fluorescence assay; details: escherichia coli bw25113, 10 min, dose 32 µg/ml; method in brief: as §1

| Compound | MIC [1] | MIC [2] | MIC [3] | MIC [4] | MIC [5] | MIC [6] | Activity [7] | MIC [8] | MIC [9] | MIC [10] | MIC [11] | MIC [12] | MIC [13] | Activity [14] | Activity [15] |
| --- | --- | --- | --- | --- | --- | --- | --- | --- | --- | --- | --- | --- | --- | --- | --- |
| CC1(C)CCc2c(C(=O)N3CCOCC3)cc3c(OCc4ccc(C(F)(F)F)cc4)cccc3c2O1 | 256 µg/mL | 0.06 µg/mL | 64 µg/mL | 512 µg/mL | 16 µg/mL (≈ 32 µM) | 64 µg/mL | Not Active | 512 µg/mL | 16 µg/mL | 0.06 µg/mL | 16 µg/mL | 16 µg/mL (≈ 32 µM) | 4 µg/mL | – | – |
| COc1cccc(COc2cccc3c4c(c(C(=O)O)cc23)CCC(C)(C)O4)c1 | 256 µg/mL | 0.06 µg/mL | 64 µg/mL | 1020 µg/mL | 16 µg/mL (≈ 40.8 µM) | 32 µg/mL | – | 512 µg/mL | 32 µg/mL | 0.06 µg/mL | 16 µg/mL | 16 µg/mL (≈ 40.8 µM) | 4 µg/mL | Not Active | Not Active |
| CC1(C)CCc2c(C(=O)N3CCOCC3)cc3c(OCc4ccccc4)cccc3c2O1 | 64 µg/mL | 0.03 µg/mL | 64 µg/mL | 512 µg/mL | 16 µg/mL (≈ 37.1 µM) | 64 µg/mL | Not Active | 512 µg/mL | 16 µg/mL | 0.03 µg/mL | 8 µg/mL | 16 µg/mL (≈ 37.1 µM) | 4 µg/mL | – | – |
| Cc1ccc(COc2cccc3c4c(c(-c5nnco5)cc23)CCC(C)(C)O4)cc1 | 64 µg/mL | 0.03 µg/mL | 32 µg/mL | 512 µg/mL | 16 µg/mL (≈ 40 µM) | 32 µg/mL | – | 512 µg/mL | 16 µg/mL | 0.03 µg/mL | 8 µg/mL | 16 µg/mL (≈ 40 µM) | 2 µg/mL | Not Active | Not Active |
| CC1(C)CCc2c(-c3nnco3)cc3c(OCc4ccc(C#N)cc4)cccc3c2O1 | 512 µg/mL | 0.06 µg/mL | 64 µg/mL | 1020 µg/mL | 16 µg/mL (≈ 38.9 µM) | 64 µg/mL | Not Active | 512 µg/mL | 64 µg/mL | 0.06 µg/mL | 32 µg/mL | 16 µg/mL (≈ 38.9 µM) | 2 µg/mL | Not Active | – |
| CC1(C)CC(=O)c2ccc(OCC(=O)Nc3ccc(C#N)c(C(F)(F)F)c3)cc2O1 | – | 0.06 µg/mL | 64 µg/mL | 1020 µg/mL | 16 µg/mL (≈ 38.2 µM) | 64 µg/mL | Not Active | 256 µg/mL | 64 µg/mL | 0.06 µg/mL | – | 16 µg/mL (≈ 38.2 µM) | – | – | Not Active |
| CC1(C)CCc2c(C(=O)O)cc3c(OCc4ccccc4)cccc3c2O1 | 64 µg/mL | 0.01 µg/mL | 64 µg/mL | 1020 µg/mL | 16 µg/mL (≈ 44.1 µM) | 64 µg/mL | Not Active | 256 µg/mL | 64 µg/mL | 0.06 µg/mL | 32 µg/mL | 16 µg/mL (≈ 44.1 µM) | 1 µg/mL | – | Active |
